Data: ChEMBL document CHEMBL3774372, “Design, physico-chemical properties and biological evaluation of some new N-[(phenoxy)alkyl]- and N-{2-[2-(phenoxy)ethoxy]ethyl}aminoalkanols as anticonvulsant agents” (Bioorg Med Chem, 2016)
Calls of active or inactive are those of the source.

Columns and labels:
[1] = […] from rat cerebral cortex Sodium channel site 2; assay type: tissue-based
Mus musculus [2] = assay: Anticonvulsant activity in mouse assessed as protection against maximal electric shock-induced seizures at 100 mg/kg, ip measured after […]; assay type: functional, organism-based
Mus musculus [3] = assay: Anticonvulsant activity in mouse assessed as protection against 6 Hz psychomotor seizure at 50 mg/kg, ip after 0.5 hrs; assay type: functional, organism-based
In short: (§1)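 Suspension in 0.5% methylcellulose given ip to mice; corneal stimulation with 0.2 ms monopolar rectangular pulses at 6 Hz for 3 s from a constant current device, mice restrained then released to observation cage. Protected if normal exploratory behaviour resumed within 10 s of stimulation. Scored as protected/tested, 4 mice per group.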

Mus musculus [4] = assay: Anticonvulsant activity in mouse assessed as protection against 6 Hz psychomotor seizure at 50 mg/kg, ip after 1 hr; assay type: functional, organism-based; in short: as §1
Mus musculus [5] = assay: Anticonvulsant activity in mouse assessed as protection against 6 Hz psychomotor seizure at 50 mg/kg, ip after 2 hrs; assay type: functional, organism-based; in short: as §1
Mus musculus [6] = assay: Anticonvulsant activity in mouse assessed as protection against 6 Hz psychomotor seizure at 50 mg/kg, ip after 4 hrs; assay type: functional, organism-based; in short: as §1
Mus musculus [7] = assay: Neurotoxicity in mouse at 50 mg/kg, ip after 0.5 hrs by rotarod test; assay type: toxicity, organism-based; details: in vivo
In short: (§2)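 Mice were dosed ip with compound suspended in 0.5% methylcellulose. Rotarod: a 1 in. knurled rod turning at 6 rpm. Neurotoxicity was scored as failure to stay on the rod for at least 1 min in each of three trials. Results are given as the number of animals affected out of the number tested.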

Mus musculus [8] = assay: Neurotoxicity in mouse at 50 mg/kg, ip after 1 hr by rotarod test; assay type: toxicity, organism-based; details: in vivo; in short: as §2
Mus musculus [9] = assay: Neurotoxicity in mouse at 50 mg/kg, ip after 2 hrs by rotarod test; assay type: toxicity, organism-based; details: in vivo; in short: as §2
Mus musculus [10] = assay: Neurotoxicity in mouse at 50 mg/kg, ip after 4 hrs by rotarod test; assay type: toxicity, organism-based; details: in vivo; in short: as §2
Mus musculus [11] = assay: Neurotoxicity in mouse at 100 mg/kg, ip after […] by rotarod test; assay type: toxicity, organism-based; details: in vivo
Mus musculus [12] = assay: Anticonvulsant activity in mouse assessed as protection against maximal electric shock-induced seizures at 100 mg/kg, ip measured after 0.5 hrs; assay type: functional, organism-based
In short: (§3)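 Mice dosed ip with suspension in 0.5% methylcellulose; maximal electroshock applied at the listed time after dosing. Protection = abolition of hindlimb tonic extension component of seizure; reported as animals protected/animals tested.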

Mus musculus [13] = assay: Anticonvulsant activity in mouse assessed as protection against maximal electric shock-induced seizures at 100 mg/kg, ip measured after 1 hr; assay type: functional, organism-based; in short: as §3
Mus musculus [14] = assay: Anticonvulsant activity in mouse assessed as protection against maximal electric shock-induced seizures at 100 mg/kg, ip measured after 4 hrs; assay type: functional, organism-based; in short: as §3
Mus musculus [15] = assay: Neurotoxicity in mouse at 100 mg/kg, ip after 0.5 hrs by rotarod test; assay type: toxicity, organism-based; details: in vivo; in short: as §2
Mus musculus [16] = assay: Neurotoxicity in mouse at 100 mg/kg, ip after 1 hr by rotarod test; assay type: toxicity, organism-based; details: in vivo; in short: as §2
Mus musculus [17] = assay: Neurotoxicity in mouse at 100 mg/kg, ip after 4 hrs by rotarod test; assay type: toxicity, organism-based; details: in vivo; in short: as §2
Rattus norvegicus [18] = assay: Anticonvulsant activity in rat assessed as protection against maximal electric shock-induced seizures at 30 mg/kg, po measured after 0.5 hrs; assay type: functional, organism-based
In short: (§4)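 Rats dosed ip or orally as 0.5% methylcellulose suspension; maximal electroshock at listed time. Protection = abolition of hindlimb tonic extension; 4 rats per group, scored protected/tested.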

Rattus norvegicus [19] = assay: Anticonvulsant activity in rat assessed as protection against maximal electric shock-induced seizures at 30 mg/kg, po measured after 1 hr; assay type: functional, organism-based; in short: as §4
Mus musculus [20] = assay: Anticonvulsant activity in mouse assessed as protection against maximal electric shock-induced seizures at 3 mg/kg, ip measured after 0.5 hrs; assay type: functional, organism-based; in short: as §3
Rattus norvegicus [21] = assay: Anticonvulsant activity in rat assessed as protection against maximal electric shock-induced seizures at 30 mg/kg, po measured after 2 hrs; assay type: functional, organism-based; in short: as §4
Rattus norvegicus [22] = assay: Anticonvulsant activity in rat assessed as protection against maximal electric shock-induced seizures at 30 mg/kg, po measured after 4 hrs; assay type: functional, organism-based; in short: as §4
Rattus norvegicus [23] = assay: Neurotoxicity in rat at 30 mg/kg, po after […] by rotarod test; assay type: toxicity, organism-based; details: in vivo
Rattus norvegicus [24] = assay: Neurotoxicity in rat at 30 mg/kg, po after 0.5 hrs by rotarod test; assay type: toxicity, organism-based; details: in vivo
Rattus norvegicus [25] = assay: Neurotoxicity in rat at 30 mg/kg, po after 1 hr by rotarod test; assay type: toxicity, organism-based; details: in vivo
Rattus norvegicus [26] = assay: Neurotoxicity in rat at 30 mg/kg, po after 2 hrs by rotarod test; assay type: toxicity, organism-based; details: in vivo
Rattus norvegicus [27] = assay: Neurotoxicity in rat at 30 mg/kg, po after 4 hrs by rotarod test; assay type: toxicity, organism-based; details: in vivo
Mus musculus [28] = assay: Anticonvulsant activity in mouse assessed as protection against maximal electric shock-induced seizures at 10 mg/kg, ip measured after 0.5 hrs; assay type: functional, organism-based; in short: as §3
Mus musculus [29] = assay: Anticonvulsant activity in mouse assessed as protection against maximal electric shock-induced seizures at 30 mg/kg, ip measured after 0.5 hrs; assay type: functional, organism-based; in short: as §3
Mus musculus [30] = assay: Anticonvulsant activity in mouse assessed as protection against maximal electric shock-induced seizures at 30 mg/kg, ip measured after 4 hrs; assay type: functional, organism-based; in short: as §3
Mus musculus [31] = assay: Neurotoxicity in mouse at 10 mg/kg, ip after 0.5 hrs by rotarod test; assay type: toxicity, organism-based; details: in vivo; in short: as §2
Mus musculus [32] = assay: Neurotoxicity in mouse at 3 mg/kg, ip after 0.5 hrs by rotarod test; assay type: toxicity, organism-based; details: in vivo; in short: as §2
Mus musculus [33] = assay: Anticonvulsant activity in mouse assessed as protection against subcutaneous pentylenetetrazol-induced seizures at 30 mg/kg, ip measured after 0.5 hrs; assay type: functional, organism-based
In short: (§5)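 Mice dosed ip as 0.5% methylcellulose suspension; pentylenetetrazole 85 mg/kg in 0.9% NaCl injected subcutaneously into posterior midline, animals watched at least 30 min. Protection = no threshold seizure (single clonic spasm episode lasting ≥5 s); scored protected/tested.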

Mus musculus [34] = assay: Anticonvulsant activity in mouse assessed as protection against subcutaneous pentylenetetrazol-induced seizures at 30 mg/kg, ip measured after 4 hrs; assay type: functional, organism-based; in short: as §5
Mus musculus [35] = assay: Neurotoxicity in mouse at 30 mg/kg, ip after 0.5 hrs by rotarod test; assay type: toxicity, organism-based; details: in vivo; in short: as §2
Mus musculus [36] = assay: Neurotoxicity in mouse at 30 mg/kg, ip after 4 hrs by rotarod test; assay type: toxicity, organism-based; details: in vivo; in short: as §2
Mus musculus [37] = assay: Neurotoxicity in mouse at 300 mg/kg, ip after 0.5 hrs by rotarod test; assay type: toxicity, organism-based; details: in vivo; in short: as §2
Rattus norvegicus [38] = assay: Anticonvulsant activity in rat assessed as protection against maximal electric shock-induced seizures at 30 mg/kg, po measured after […]; assay type: functional, organism-based
Vibrio harveyi [39] = assay: Mutagenicity in Vibrio harveyi BB7 assessed as number of colonies after 48 hrs (reference value: 13 to 14 no_unit); assay type: ADME, organism-based; details: in vivo
In short: (§6)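 Vibrio harveyi mutagenicity test: test compound was added to exponentially growing cultures (A600 = 0.1, 30 °C) and grown to OD600 0.3–0.4. Then 5 × 10^6 cells were plated on BOSS agar with neomycin (final 100 µg/mL) and incubated 48 h at 30 °C. Neomycin-resistant colonies were counted. Triplicate; controls were water, DMSO and NQNO 40 ng/mL.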

Vibrio harveyi [40] = assay: Mutagenicity in Vibrio harveyi BB7X assessed as number of colonies after 48 hrs (reference value: 15 to 16 no_unit); assay type: ADME, organism-based; details: in vivo; in short: as §6
Vibrio harveyi [41] = assay: Mutagenicity in Vibrio harveyi BB7M assessed as number of colonies after 48 hrs (reference value: 13 to 14 no_unit); assay type: ADME, organism-based; details: in vivo; in short: as §6
Vibrio harveyi [42] = assay: Mutagenicity in Vibrio harveyi BB7XM assessed as number of colonies after 48 hrs (reference value: 14 no_unit); assay type: ADME, organism-based; details: in vivo; in short: as §6
Vibrio harveyi [43] = assay: Antimutagenic activity against Vibrio harveyi BB7 assessed as inhibition of NQNO-induced mutagenicity after 48 hrs; assay type: functional
In short: (§7)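 V. harveyi cultures grown exponentially to A600 0.1 at 30 °C, exposed to test compound for 15 min, then to NQNO, and grown on to A600 0.3–0.4. 5 × 10⁶ cells plated on BOSS agar with neomycin (100, final). Neomycin-resistant colonies counted after 48 h at 30 °C. Result given as % inhibition of NQNO mutagenicity; three independent repeats.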

Vibrio harveyi [44] = assay: Antimutagenic activity against Vibrio harveyi BB7X assessed as inhibition of NQNO-induced mutagenicity after 48 hrs; assay type: functional; in short: as §7
Vibrio harveyi [45] = assay: Antimutagenic activity against Vibrio harveyi BB7M assessed as inhibition of NQNO-induced mutagenicity after 48 hrs; assay type: functional; in short: as §7
Vibrio harveyi [46] = assay: Antimutagenic activity against Vibrio harveyi BB7XM assessed as inhibition of NQNO-induced mutagenicity after 48 hrs; assay type: functional; in short: as §7

Compound COc1ccc(C(=O)O[C@H]2CC[C@@]3(C)[C@@H]4CC[C@H]5[C@]6(O)C[C@H](O)[C@@]7(O)[C@@H](CN8C[C@@H](C)CC[C@H]8[C@@]7(C)O)[C@]6(O)C[C@@]53O[C@]24O)cc1OC [VERATRIDINE] has an IC50 [1] of 4 µM.

In the case of Cc1cccc(OCCN[C@@H]2CCCC[C@H]2O)c1C (racemic), the Activity (Mus musculus [2]) is reported as “Active”, the Activity (Mus musculus [3]) is reported as “inactive” and the Activity (Mus musculus [4]) is reported as “inactive”. The Activity (Mus musculus [5]) was “inactive”, the Activity (Mus musculus [6]) was “inactive” and the Activity (Mus musculus [7]) was “Non-toxic”. The Activity (Mus musculus [8]) was “Non-toxic”, the Activity (Mus musculus [9]) was “Non-toxic” and the Activity (Mus musculus [10]) was “Non-toxic”. The Activity (Mus musculus [11]) was “Toxic”, the Activity (Mus musculus [12]) was “Active” and the Activity (Mus musculus [13]) was “Active”. For the same compound, the Activity (Mus musculus [14]) was “inactive”, the Activity (Mus musculus [15]) was “Toxic” and the Activity (Mus musculus [16]) was “Toxic”. For the same compound, the Activity (Mus musculus [17]) was “Non-toxic”.

In the case of CC[C@@H](CO)NCCOCCOc1c(C)cccc1C, the Activity (Rattus norvegicus [18]) is reported as “inactive”, the Activity (Rattus norvegicus [19]) is reported as “inactive” and the Activity (Mus musculus [20]) is reported as “inactive”. For the same compound, the Activity (Rattus norvegicus [21]) was “inactive”, the Activity (Rattus norvegicus [22]) was “inactive” and the Activity (Rattus norvegicus [23]) was “Non-toxic”. For the same compound, the Activity (Rattus norvegicus [24]) was “Non-toxic”, the Activity (Rattus norvegicus [25]) was “Non-toxic” and the Activity (Rattus norvegicus [26]) was “Non-toxic”. The Activity (Rattus norvegicus [27]) was “Non-toxic”, the Activity (Mus musculus [28]) was “inactive” and the Activity (Mus musculus [29]) was “Active”. The Activity (Mus musculus [30]) was “inactive”, the Activity (Mus musculus [31]) was “Non-toxic” and the Activity (Mus musculus [32]) was “Non-toxic”. The Activity (Mus musculus [33]) was “inactive”, the Activity (Mus musculus [34]) was “inactive” and the Activity (Mus musculus [35]) was “Non-toxic”. For the same compound, the Activity (Mus musculus [36]) was “Non-toxic”, the Activity (Mus musculus [15]) was “Toxic” and the Activity (Mus musculus [37]) was “Toxic”. The Activity (Rattus norvegicus [38]) was “inactive”, the Activity (Vibrio harveyi [39]) was 28 and the Activity (Vibrio harveyi [40]) was 27. The Activity (Vibrio harveyi [41]) was 26, the Activity (Vibrio harveyi [42]) was 22 and the “inhibition (INH)” value (Vibrio harveyi [43]) was 88%. For the same compound, the “inhibition (INH)” value (Vibrio harveyi [44]) was 22%, the “inhibition (INH)” value (Vibrio harveyi [45]) was 52% and the “inhibition (INH)” value (Vibrio harveyi [46]) was 15%.
